Results published in ChEMBL document CHEMBL4184191, “Immunoproteasome inhibition and bioactivity of thiasyrbactins” (2018).
Calls of active or inactive are those of the source. The rule behind the calls is not given here.

Tests used:
[1] = biological target: T1, Proteasome component C5 (Homo sapiens) (UniProt P20618); test: Inhibition of 20s constitutive proteasome caspase-like activity in human erythrocytes using […] as substrate pretreated for 2 hrs followed by substrate addition measured after 10 mins by luminescence assay; assay type: cell-based
T1 sequence (whole entry): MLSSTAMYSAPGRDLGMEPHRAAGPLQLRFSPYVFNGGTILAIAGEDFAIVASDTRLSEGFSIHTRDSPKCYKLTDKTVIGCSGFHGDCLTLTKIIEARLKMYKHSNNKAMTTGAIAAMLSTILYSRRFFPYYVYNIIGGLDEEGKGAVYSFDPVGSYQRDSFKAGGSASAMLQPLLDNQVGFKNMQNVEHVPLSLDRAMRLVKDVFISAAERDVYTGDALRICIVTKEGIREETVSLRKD
Outline: (§1)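 Purified human 20S proteasome was used: constitutive enzyme from erythrocytes, immunoproteasome from PBMCs, each at 2.2 ng/µl. It was preincubated with inhibitor (0 to 10 µM) in 10 mM HEPES pH 7.3 for 2 h at 37 °C. An equal volume of luminogenic substrate was then added ([…], […], Suc-LLVY-Glo for β5), and luminescence was read 10 min later. Runs were in triplicate, and Ki-50 values were fitted and averaged.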

[2] = biological target: Proteasome Macropain subunit (Homo sapiens) (UniProt P49721); test: Inhibition of 20s constitutive proteasome trypsin-like activity in human erythrocytes using […] as substrate pretreated for 2 hrs followed by substrate addition measured after 10 mins by luminescence assay; assay type: cell-based; outline: as §1
Chain of Proteasome Macropain subunit (Homo sapiens) (P49721 whole entry): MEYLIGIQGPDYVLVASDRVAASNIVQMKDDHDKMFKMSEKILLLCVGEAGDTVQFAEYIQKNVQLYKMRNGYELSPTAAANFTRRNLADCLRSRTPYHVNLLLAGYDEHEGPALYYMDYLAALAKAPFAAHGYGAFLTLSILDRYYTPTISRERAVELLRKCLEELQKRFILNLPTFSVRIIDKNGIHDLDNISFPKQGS

[3] = biological target: T2, Proteasome Macropain subunit MB1 (Homo sapiens) (UniProt P28074); test: Inhibition of immunoproteasome chymotrypsin-like activity in human […] using Suc-LLVY-Glo as substrate pretreated for 2 hrs followed by substrate addition measured after 10 mins by luminescence assay; assay type: cell-based; outline: as §1
T2 sequence (whole entry): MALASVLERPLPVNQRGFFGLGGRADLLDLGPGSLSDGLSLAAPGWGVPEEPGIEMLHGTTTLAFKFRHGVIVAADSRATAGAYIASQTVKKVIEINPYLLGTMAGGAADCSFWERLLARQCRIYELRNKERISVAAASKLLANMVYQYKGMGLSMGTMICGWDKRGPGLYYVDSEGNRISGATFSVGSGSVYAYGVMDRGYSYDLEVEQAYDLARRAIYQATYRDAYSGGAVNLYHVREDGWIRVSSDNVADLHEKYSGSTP

[4] = biological target: T1, Proteasome component C5 (Homo sapiens); test: Inhibition of immunoproteasome caspase-like activity in human […] using […] as substrate pretreated for 2 hrs followed by substrate addition measured after 10 mins by luminescence assay; assay type: cell-based; outline: as §1
[5] = biological target: Proteasome Macropain subunit (Homo sapiens) (UniProt P49721); test: Inhibition of immunoproteasome trypsin-like activity in human […] using […] as substrate pretreated for 2 hrs followed by substrate addition measured after 10 mins by luminescence assay; assay type: cell-based; outline: as §1
SK-N-SH [6] = test: Cytotoxicity against human SK-N-SH cells assessed as reduction in cell viability at 0.01 to 1 uM after 24 hrs […]; assay type: functional
[7] = Cytotoxicity against human MYCN2 cells assessed as reduction in cell viability at 0.01 to 1 uM after 24 hrs […]; assay type: functional
SK-N-SH [8] = test: Cytotoxicity against human SK-N-SH cells assessed as reduction in cell viability at 0.1 to 1 uM after 24 hrs […]; assay type: functional, cell-based
Homo sapiens [9] = organism: Homo sapiens; test: Cytotoxicity against human MYCN2 cells assessed as reduction in cell viability at 0.1 to 1 uM after 24 hrs by […] assay; assay type: functional, cell-based
Outline: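 Human neuroblastoma cells were plated overnight in RPMI with 10% heat-inactivated FBS, penicillin (100 U/ml) and streptomycin (100 µg/ml), at 37 C and 5% CO₂. They were exposed to inhibitor at 0.01, 0.1 and 1 µM for 24 h. Viability was read with MTS reagent as absorbance at 490 nm. Two independent experiments were run, each in triplicate wells (n=6), and results are expressed relative to untreated control cells.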

[10] = biological target: T2, Proteasome Macropain subunit MB1 (Homo sapiens); test: Inhibition of 20s constitutive proteasome chymotrypsin-like activity in human erythrocytes using Suc-LLVY-Glo as substrate pretreated for 2 hrs followed by substrate addition measured after 10 mins by luminescence assay; assay type: cell-based; outline: as §1
Homo sapiens [11] = organism: Homo sapiens; test: Cytotoxicity against human SK-N-BE(2)C cells assessed as reduction in cell viability after 24 hrs […]; assay type: functional, cell-based
SK-N-SH [12] = test: Cytotoxicity against human SK-N-SH cells assessed as reduction in cell viability after 24 hrs […]; assay type: functional, cell-based
Homo sapiens [13] = organism: Homo sapiens; test: Cytotoxicity against human MYCN2 cells assessed as reduction in cell viability after 24 hrs […]; assay type: functional, cell-based
[14] = biological target: T2, Proteasome Macropain subunit MB1 (Homo sapiens); test: Stimulation of immunoproteasome chymotrypsin-like activity in human […] at 1 uM using Suc-LLVY-Glo as substrate pretreated for 2 hrs followed by substrate addition measured after 10 mins by luminescence assay; assay type: cell-based

Ki50 [1] [µM]	Ki50 [2] [µM]	Ki50 [3] [µM]	Ki50 [4] [µM]	Ki50 [5] [µM]	inhibition [10]	inhibition [1]	inhibition [2]	inhibition [3]	inhibition [4]	inhibition [5]	Activity [14]	Structure (SMILES)	Activity (SK-N-SH [6])	Activity [7]	Activity (SK-N-SH [8])	Activity (Homo sapiens [9])	Activity (Homo sapiens [11])	Activity (SK-N-SH [12])	Activity (Homo sapiens [13])
> 10	1.76	> 10	> 10	1.39								CCCCCCCCCCCCNC(=O)N[C@H](C(=O)N[C@H]1CSCCNC(=O)/C=C/[C@H](C)NC1=O)C(C)C	30 - 50%	30 - 50%					
0.02		0.01	0.03									CC(C)C[C@H](NC(=O)[C@H](Cc1ccccc1)NC(=O)c1cnccn1)B(O)O			Active	Active			
					inactive	inactive	inactive	inactive	inactive	inactive		C[C@H]1/C=C/C(=O)NCCSC[C@H](NC(=O)c2cnccn2)C(=O)N1					inactive	inactive	inactive

The remaining lines, values behind:

Structure (SMILES)	Ki50 [1] [µM]	Ki50 [2] [µM]	Ki50 [3] [µM]	Ki50 [4] [µM]	Ki50 [5] [µM]	inhibition [10]	inhibition [1]	inhibition [2]	inhibition [3]	inhibition [4]	inhibition [5]	Activity [14]	Activity (SK-N-SH [6])	Activity [7]	Activity (SK-N-SH [8])	Activity (Homo sapiens [9])	Activity (Homo sapiens [11])	Activity (SK-N-SH [12])	Activity (Homo sapiens [13])
COc1ccc(C[C@H](NC(=O)[C@H](C)NC(=O)CN2CCOCC2)C(=O)N[C@@H](Cc2ccccc2)C(=O)[C@]2(C)CO2)cc1	2.07		0.11	1.32															
C[C@H]1/C=C/C(=O)NCC[S+]([O-])C[C@H](NC(=O)c2cnccn2)C(=O)N1 (some centres undefined)						inactive	inactive	inactive	inactive	inactive	inactive						inactive	inactive	inactive
CC(C)[C@H](NC(=O)c1cnccn1)C(=O)N[C@H]1CSCCNC(=O)/C=C/[C@H](C)NC1=O	> 10	0.92	> 10	> 10	0.75							Active							
CCCCCCCCCCCCNC(=O)N[C@H](C(=O)N[C@H]1C[S+]([O-])CCNC(=O)/C=C/[C@H](C)NC1=O)C(C)C (some centres undefined)						inactive	inactive	inactive	inactive	inactive	inactive						inactive	inactive	inactive
CC(C)Cc1ccc([C@H](C)C(=O)N[C@H](C(=O)N[C@H]2CSCCNC(=O)/C=C/[C@H](C)NC2=O)C(C)C)cc1	> 10	1.07	> 10	> 10	0.74							Active							
